Experiments:
[1] = organism: Homo sapiens; assay: (§1) Concentration of compound (after 5 min of addition) that induce LPA expressed in human platelets; format: functional
Outline: (§2)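 Washed human platelets, aspirin-treated and isolated with apyrase, at 4 × 10^5/μL in HEPES buffer pH 7.4, stirred at 37 °C. Lipids given as BSA complexes (4:1). Shape change read as the fall in light transmission in an aggregometer. […] Mean ± SD across different donors.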

[2] = molecular target: T1, Lysophosphatidic acid receptor 3 (Homo sapiens, UniProt Q9UBY5); assay: Inhibition of LPA-induced calcium transients in RH7777 rat hepatoma cells expressing LPA3 receptor; No effect; format: functional, cell-based
T1 sequence (Q9UBY5 whole entry): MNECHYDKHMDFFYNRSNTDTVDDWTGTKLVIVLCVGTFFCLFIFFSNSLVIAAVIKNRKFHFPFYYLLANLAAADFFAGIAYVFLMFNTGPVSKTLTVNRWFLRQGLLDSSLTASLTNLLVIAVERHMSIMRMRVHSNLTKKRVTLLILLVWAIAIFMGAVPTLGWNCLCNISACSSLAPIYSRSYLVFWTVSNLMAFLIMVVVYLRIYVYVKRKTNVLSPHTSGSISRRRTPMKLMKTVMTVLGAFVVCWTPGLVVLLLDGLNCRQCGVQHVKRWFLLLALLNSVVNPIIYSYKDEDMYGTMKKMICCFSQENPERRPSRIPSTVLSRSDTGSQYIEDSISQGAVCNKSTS
Outline: (§3)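 Fura-2 Ca2+ assay. RH7777 cells stably expressing LPA1, LPA2 or LPA3, or PC-3 cells (endogenous LPA1-3), seeded at 50000 cells/well on poly-D-lysine and grown overnight. Serum-starved in modified Krebs, pH 7.4, for 6-8 h (PC-3: 12 h), then Fura-2 AM loaded for 35 min. Compound added at 15 s; wells read 80-120 s. Transient taken as peak minus baseline 340/380 ratio. Antagonism: LPA 18:1 coapplied; highest concentration 30 μM.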

[3] = molecular target: T1, Lysophosphatidic acid receptor 3; assay: Binding affinity for Lysophosphatidic acid receptor 3 expressed in RH7777 rat hepatoma cells; format: cell-based; outline: as §3
[4] = molecular target: T2, Lysophosphatidic acid receptor 2 (Homo sapiens, UniProt Q9HBW0); assay: Inhibition of LPA-induced calcium transients in RH7777 rat hepatoma cells expressing LPA2 receptor; No effect; format: functional, cell-based; outline: as §3
[5] = molecular target: T3, Lysophosphatidic acid receptor 1 (Homo sapiens, UniProt Q92633); assay: Binding affinity for Lysophosphatidic acid receptor 1 expressed in RH7777 rat hepatoma cells; format: cell-based; outline: as §3
[6] = molecular target: T3, Lysophosphatidic acid receptor 1; assay: (§4) Inhibition of LPA-induced calcium transients in RH7777 rat hepatoma cells expressing LPA1 receptor; No effect; format: functional, cell-based; outline: as §3
[7] = molecular target: T3, Lysophosphatidic acid receptor 1; assay: (§5) Inhibition of LPA-induced calcium transients in RH7777 rat hepatoma cells expressing LPA1 receptor; format: functional, cell-based; outline: as §3
[8] = organism: Homo sapiens; assay: Inhibitory concentration of compound (after 5 min of incubation) against LPA human platelets
[9] = molecular target: T1, Lysophosphatidic acid receptor 3; assay: (§6) Inhibition of LPA-induced calcium transients in RH7777 rat hepatoma cells expressing LPA3 receptor; format: functional, cell-based; outline: as §3
[10] = organism: Homo sapiens; assay: Maximal shape change of human platelets induced by the compound; format: functional; outline: as §2
[11] = molecular target: T3, Lysophosphatidic acid receptor 1; assay: as §4; format: functional, cell-based; remark: listed apart in the source
[12] = Inhibition of LPA-induced calcium transients in PC-3 cells; format: functional, cell-based, Homo sapiens
Outline: (§7)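 PC-3 human prostate cancer cells, which express LPA1-3 endogenously, 50000 cells/well. Serum-starved 12 h in modified Krebs, loaded with Fura-2 AM, read in a FlexStation. Ca2+ transient = 340/380 ratio peak minus baseline. Agonism (Emax as % of maximal LPA 18:1 response) and inhibition of LPA-induced transients were measured.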

[13] = molecular target: T2, Lysophosphatidic acid receptor 2; assay: (§8) Inhibition of LPA-induced calcium transients in RH7777 rat hepatoma cells expressing LPA2 receptor; format: functional, cell-based
[14] = Binding affinity for Lysophosphatidic acid receptor in PC-3 cells; format: cell-based, Homo sapiens; outline: as §3
[15] = molecular target: T2, Lysophosphatidic acid receptor 2; assay: as §8; format: functional, cell-based; outline: as §3; remark: listed apart in the source
[16] = molecular target: T2, Lysophosphatidic acid receptor 2; assay: Binding affinity for Lysophosphatidic acid receptor 2 expressed in RH7777 rat hepatoma cells; format: cell-based
[17] = Percent maximal efficacy in PC-3 cells; format: functional, Homo sapiens; outline: as §7
[18] = molecular target: T3, Lysophosphatidic acid receptor 1; assay: as §5; format: functional, cell-based; remark: listed apart in the source
[19] = molecular target: T3, Lysophosphatidic acid receptor 1; assay: Maximal efficacy in induction of [Ca2+] transients in RH7777 rat hepatoma cells expressing LPA1 receptor; format: functional, cell-based
Outline: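 Agonist mode in RH7777 cells stably expressing the named LPA receptor, serum-starved 6-8 h, Fura-2 AM loaded. Increasing compound concentrations were added alone and the Ca2+ transient was read as the 340/380 ratio peak minus baseline. Emax = compound maximal response as a percentage of the LPA 18:1 maximal response.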

[20] = molecular target: T1, Lysophosphatidic acid receptor 3; assay: as §6; format: functional, cell-based; remark: listed apart in the source
[21] = molecular target: T3, Lysophosphatidic acid receptor 1; assay: Inhibition of LPA-induced calcium transients in RH7777 rat hepatoma cells expressing LPA1 receptor; Not effect; format: functional, cell-based; outline: as §3
[22] = Inhibition of LPA-induced calcium transients in PC-3 cells; No effect; format: functional, cell-based, Homo sapiens; outline: as §3
[23] = Inhibition of LPA expressed in PC-3 cells; No effect; format: functional, cell-based, Homo sapiens; outline: as §3
[24] = molecular target: T2, Lysophosphatidic acid receptor 2; assay: Inhibition of LPA-induced calcium transients in RH7777 rat hepatoma cells expressing LPA2 receptor;No effect; format: functional, cell-based; outline: as §3
[25] = organism: Homo sapiens; assay: as §1; format: functional; remark: listed apart in the source
[26] = Homo sapiens, PC-3, read-out: IC50

T3 sequence (Q92633 whole entry): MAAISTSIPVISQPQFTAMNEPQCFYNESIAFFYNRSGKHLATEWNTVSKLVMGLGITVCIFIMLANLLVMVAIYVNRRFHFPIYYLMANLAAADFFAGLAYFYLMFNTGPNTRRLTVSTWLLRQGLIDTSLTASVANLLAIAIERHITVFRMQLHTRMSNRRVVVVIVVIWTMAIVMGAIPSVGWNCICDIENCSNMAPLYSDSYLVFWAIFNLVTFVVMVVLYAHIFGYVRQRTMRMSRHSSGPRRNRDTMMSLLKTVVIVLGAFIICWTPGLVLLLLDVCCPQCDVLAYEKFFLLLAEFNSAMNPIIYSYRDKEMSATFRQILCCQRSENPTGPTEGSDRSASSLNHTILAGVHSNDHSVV
T2 sequence (Q9HBW0 whole entry): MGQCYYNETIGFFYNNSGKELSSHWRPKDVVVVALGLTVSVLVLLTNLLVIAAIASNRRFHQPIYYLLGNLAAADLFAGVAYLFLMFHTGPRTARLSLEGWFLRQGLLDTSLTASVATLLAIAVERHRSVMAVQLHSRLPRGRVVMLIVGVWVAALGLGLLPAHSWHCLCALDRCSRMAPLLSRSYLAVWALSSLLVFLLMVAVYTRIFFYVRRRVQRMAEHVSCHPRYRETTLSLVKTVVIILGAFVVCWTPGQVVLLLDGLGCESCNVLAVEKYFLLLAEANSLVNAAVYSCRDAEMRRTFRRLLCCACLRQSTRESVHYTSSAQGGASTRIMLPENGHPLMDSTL

EC50 [2] | Ki [3] [nM] | IC50 [4] | EC50 [6] | IC50 [7] [nM] | IC50 [9] [nM] | EC50 [4] | SMILES | Emax [10] [%] | IC50 [11] | IC50 [12, 26] [nM] | Ki [14] [nM] | other results
Not Active | 61 | Not Active | Not Active | 2800 | 128 |  | CCCCCCCCCCCCOP(=O)(O)O [PHOSPHORIC ACID MONODODECYL ESTER] | 94 |  |  |  | EC50 [1]: 250 nM; Ki [5]: 1350 nM; IC50 [8]: 160 nM
Not Active | 1120 |  | Not Active | ~10000 | 3100 | Not Active | CCCCCCCCCCCCCCP(=O)(O)O | 0 |  | 9670 | 4620 | IC50 [15]: 5500 nM; Ki ([16]; read-out: Ki): 3550 nM; IC50 [8]: 33000 nM
 |  |  |  |  |  |  | CCCCCCCC/C=C/CCCCCCCC(=O)OCC(O)COP(=O)(O)O (stereo not given) [OLEOYL] | 120 |  |  |  | EC50 [1]: 9 nM
Not Active |  | Not Active | Not Active |  |  | Not Active | CCCCCCCC/C=C/CCCCCCCCOP(=O)(O)O |  | Not Active |  |  | IC50 [2]: Not Active; Emax [17]: 11%
 |  | Not Active |  |  |  | Not Active | CCCCCCCCCCCCCCCC(=O)N[C@@H](COP(=O)(O)O)C(=O)O |  |  |  |  | EC50 [18]: 1850 nM; IC50 [2]: Not Active; Emax [19]: 100%; Emax [17]: 42%; EC50 [20]: 1600 nM
Not Active | 58 | Not Active | Not Active |  | 96 |  | CCCC/C=C/CCCCCCCCOP(=O)(O)O |  |  | 241 | 123 | EC50 [13]: 397 nM
Not Active |  | Not Active | Not Active |  |  |  | CCCCCCCCCCCCCCC(F)(F)P(=O)(O)O |  |  |  |  | 
Not Active | 27 | Not Active | Not Active | > 10000 | 32 |  | CC/C=C/CCCCCCCCOP(=O)(O)O | 89 |  | 916 | 390 | EC50 [15]: 717 nM; EC50 [1]: 1500 nM; IC50 [8]: 700 nM
Not Active | 121 | Not Active | Not Active |  | 384 |  | CCCCCCCCCCOP(=O)(O)O [PHOSPHORIC ACID MONODECYL ESTER] |  | Not Active |  |  | 
Not Active | 202 | Not Active |  | 5500 | 454 | Not Active | CCCCCCCC(=O)OC[C@H](COP(=O)(O)OP(=O)(O)O)OC(=O)CCCCCCC |  |  |  |  | EC50 [21]: Not Active; Ki [5]: 4300 nM
Not Active | 40 | Not Active | Not Active |  | 103 |  | CC/C=C/CCCCCCCCCCOP(=O)(O)O |  |  |  |  | EC50 [13]: 4100 nM
Not Active |  | Not Active | Not Active |  |  | Not Active | CCCCCCCCCCCCCCCCCCP(=O)(O)O |  | Not Active |  |  | IC50 [2]: Not Active; EC50 [22]: Not Active; IC50 [23]: Not Active
Not Active | 211 |  | Not Active | 2300 | 422 | Not Active | CCCCCCCCCCCCCCOP(=O)(O)O [PHOSPHORIC ACID MONOTETRADECYL ESTER] | 87 |  |  |  | IC50 [24]: Not Active; EC50 [1]: 430 nM; Ki [5]: 1080 nM; IC50 [8]: 420 nM
 |  |  |  |  |  |  | CCCCCCCCCCCCCCCC(=O)OC[C@@H](O)COP(=O)(O)O | 120 |  |  |  | EC50 [1]: 10 nM; IC50 [8]: 17 nM
Not Active | 303 | Not Active | Not Active |  | 654 | Not Active | CCCCCCCCCCCCP(=O)(O)O |  | Not Active | 2640 | 1270 | 
Not Active |  | Not Active | Not Active | > 10000 |  |  | C=CCCCCCCCCOP(=O)(O)O |  |  | 1510 | 574 | 

SMILES | EC50 [2] | Ki [3] [nM] | IC50 [4] | EC50 [6] | IC50 [7] [nM] | IC50 [9] [nM] | EC50 [4] | Emax [10] [%] | IC50 [11] | IC50 [12, 26] [nM] | Ki [14] [nM] | other results
C=CCCCCCCCCOP(O)(O)=S | Not Active |  | Not Active | Not Active |  |  |  |  | Not Active | 1000 | 533 | EC50 [13]: > 10000 nM
CCCCCCCCCCOP(O)(O)=S [THIOPHOSPHORIC ACID DECYL ESTER] | Not Active |  | Not Active | Not Active |  |  |  |  | Not Active | 1220 | 521 | 
CCCCCCCC/C=C/CCCCCCCCOP(O)(O)=S |  |  | Not Active |  |  |  |  | 1.12 | Not Active |  |  | EC50 [18]: 193 nM; EC50 [1]: 16 nM; IC50 [2]: Not Active; Emax [17]: 30%; EC50 [13]: 244 nM; IC50 [8]: 18 nM; EC50 [20]: 546 nM
CCCCC/C=C/CCCOP(=O)(O)O | Not Active | 370 | Not Active | Not Active | > 10000 | 830 |  |  |  | 1300 | 735 | EC50 [15]: > 10000 nM
CCCCCCCCCCCCCCOP(O)(O)=S [THIOPHOSPHORIC ACID TETRADECYL ESTER] | Not Active |  | Not Active | Not Active |  |  |  |  | Not Active |  |  | EC50 [12]: Not Active; IC50 ([12]; pc-3): Not Active
CCCC/C=C/CCCCCCCCOP(O)(O)=S | Not Active | 14 | Not Active | Not Active |  | 28 |  |  | Not Active | 938 | 397 | Emax [17]: 40%; EC50 [13]: 480 nM
CC/C=C/CCCCCCCCOP(O)(O)=S | Not Active | 14 | Not Active | Not Active |  | 27 |  | 73 | Not Active | 2970 | 1460 | EC50 [25]: 1000 nM; Emax [17]: 27%; EC50 [13]: 677 nM; IC50 [8]: 700 nM
Cc1noc(-c2ccc(CSCCC(=O)O)cc2)c1NC(=O)OC(C)c1ccccc1Cl (stereo not given) | Not Active | 148 | Not Active | Not Active | 762 | 301 | Not Active |  |  | 3380 | 1740 | Ki [5]: 425 nM; Ki ([16]; rh7777): Not Active
CCCCCCCCCCCCOP(O)(O)=S [THIOPHOSPHORIC ACID DODECYL ESTER] | Not Active |  | Not Active | Not Active |  |  |  |  | Not Active | 2840 | 1300 | 
CCCCCCCCCCP(=O)(O)O | Not Active | 680 | Not Active | Not Active |  | 1200 | Not Active |  | Not Active | 3120 | 1500 | 

From ChEMBL document CHEMBL1140336, “Synthesis, structure-activity relationships, and biological evaluation of fatty alcohol phosphates as lysophosphatidic acid receptor ligands, activators of PPARgamma, and inhibitors of autotaxin” (J Med Chem, 2005)
